GAA850 FXN act: FXN promoter activators, primary screen, cell-based, luciferase luminescence, HEK293 lucGAA850; HEK293 lucGAA850 FXN promoter luciferase reporter, 24 h; percent of 10 µM SAHA response; activation, % at 6 µM; 0.56% of 360,000 active;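 active = activation above the average of all compounds screened plus 3 SD, cutoff fixed separately per campaign, cut at about 7.5% in these data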;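 note: 0% = DMSO wells and 100% = 10 µM SAHA wells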
GASC-1 inh: inhibitors of GASC-1 histone demethylase, primary screen, biochemical, fluorescence, DELFIA europium; Lysine-specific demethylase 4C (Homo sapiens), Q9H3R0; GST-JMJD2C(1-420) H3K9me3 demethylation; inhibition, % at 2.35 µM; 0.069% of 330,000 active; AID 2099, 2009;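 active = more than half of a compound's replicate wells show inhibition beyond 50%, single wells judged on their own value; inconclusive = some, but no more than half, of replicates pass 50% inhibition; inactive = no replicate passes 50% inhibition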;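 note: signal counts dimethyl H3K9 product captured on neutravidin plate; 0% = median of DMSO wells and 100% = 0.3 times that DMSO median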
AHR act: AHR activators, primary screen, cell-based, luminescence, luciferase reporter, human; 2.5% of 320,000 active; activation, % at 5 µM; AHR-responsive luciferase reporter cells; in the data active = activation above about 47%;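 note: 0% = vehicle wells and 100% = reference agonist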
Target sequence (P35869 whole entry, looked up): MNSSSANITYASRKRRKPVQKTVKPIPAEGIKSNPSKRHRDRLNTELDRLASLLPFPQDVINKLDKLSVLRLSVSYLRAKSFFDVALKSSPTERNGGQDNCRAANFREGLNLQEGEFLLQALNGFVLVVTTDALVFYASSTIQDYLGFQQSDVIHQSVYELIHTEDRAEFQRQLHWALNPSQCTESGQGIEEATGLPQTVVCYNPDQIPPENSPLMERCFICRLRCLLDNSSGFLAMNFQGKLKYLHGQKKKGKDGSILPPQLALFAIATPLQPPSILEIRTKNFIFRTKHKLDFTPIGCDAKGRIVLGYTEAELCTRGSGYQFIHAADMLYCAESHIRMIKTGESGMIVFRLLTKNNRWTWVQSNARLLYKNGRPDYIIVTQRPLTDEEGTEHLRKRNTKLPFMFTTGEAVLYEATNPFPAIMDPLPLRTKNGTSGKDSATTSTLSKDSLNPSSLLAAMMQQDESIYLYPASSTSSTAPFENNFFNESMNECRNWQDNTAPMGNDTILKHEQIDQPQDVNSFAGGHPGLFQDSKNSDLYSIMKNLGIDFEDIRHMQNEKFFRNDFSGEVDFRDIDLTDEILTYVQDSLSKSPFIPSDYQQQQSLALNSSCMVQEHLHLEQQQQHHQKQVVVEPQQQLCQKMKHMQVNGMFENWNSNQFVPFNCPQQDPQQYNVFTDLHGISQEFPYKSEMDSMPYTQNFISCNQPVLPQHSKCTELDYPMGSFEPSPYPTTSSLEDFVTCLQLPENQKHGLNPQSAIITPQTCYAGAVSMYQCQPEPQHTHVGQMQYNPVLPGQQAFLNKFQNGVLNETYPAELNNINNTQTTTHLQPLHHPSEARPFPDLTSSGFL
SR-BI HDL uptake: inhibitors of SR-BI mediated HDL lipid uptake, primary screen, ldlA[mSR-BI] cells, fluorescence, single point; Scavenger receptor class B member 1 (Mus musculus), Q61009; ldlA[mSR-BI] CHO cells, DiI-HDL uptake fluorescence, 3 h; inhibition, % at 12.5 µM; 0.96% of 320,000 active;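 active = mean replicate inhibition of at least 70% and a set share of replicates each scoring 70 or more; inconclusive = meets just one of the two criteria; inactive = fails both criteria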;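 note: 0% = median of neutral control wells and 100% = median of positive control wells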
SR-BI DiI-HDL act: activators of SR-BI mediated DiI-HDL uptake, primary screen, ldlA[mSR-BI] CHO cells, DiI fluorescence | 3 h; 100 = double the neutral-control signal | 0.096% of 320,000 active | activation, % at 12.5 µM | AID 504775, 2011;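 active = mean replicate activation of at least 60% and every replicate at or above 60%; inconclusive = mean or all-replicate condition met, but not both; inactive = mean below 60% and not all replicates reaching 60%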;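 note: 0% = median plate neutral-control signal and 100% = twice that signal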
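Test system: SR-BI-overexpressing, LDLR-lacking CHO cells. Measured by: DiI fluorescence, bottom read. Medium: Ham's F12 with 0.5% BSA, HEPES 25 mM, pH 7.4. Timing: 3 h uptake period with compound, 37 °C.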
* hit, by the source's call; ? = inconclusive; . = no result shown. Rows were chosen to be rich in hits. Some 3.7% of all compounds tested hit in one or more screens of this group.

SMILES | GAA850 FXN act | GASC-1 inh | AHR act | SR-BI HDL uptake | SR-BI DiI-HDL act
CN(C(=O)COc1ncnc2ccc(Br)cc12)C1CCCCC1 | 0 | . | . | . | .
CN(C)Cc1c(O)ccc2c(=O)c(-c3ccc(Cl)cc3)coc12 | 2 | 9 | 66* | . | .
CC(CCCC(C)(C)O)NCc1cn[nH]c1-c1ccc2c(c1)OCO2 (configuration not stated) | 0 | 9 | 3 | -3 | 3
COc1cc(CNc2ccc(CNc3ncn[nH]3)cc2)ccc1OCC(=O)NC(C)(C)C | -1 | -4 | 56* | 28 | -28
CC(=O)/C(C#N)=C1\NC(=O)C(Cc2ccc(C)c(Cl)c2)S1 (configuration not stated) | -5 | 0 | 3 | 4 | -4
CCOc1ccc2oc(C(=O)Nc3ccc(N4CCOCC4)cc3)c(C)c2c1 | -2 | 10 | -7 | 55 | -55
Cc1nc(Cl)sc1C(=O)Nc1cccc(C(F)(F)F)c1 | 0 | . | . | 23 | -23
CCOc1nc(N=C(N)N)nc2c(C)cccc12 | -3 | -4 | 49* | 9 | -9
Cc1csc2ncc(C(=O)NCc3ccccc3Cl)c(=O)n12 | 2 | 6 | 45 | -4 | 4
CCn1c(NC(=O)c2ccccc2)nc2ccccc21 | 1 | 5 | 45 | 25 | -25
C[C@@H]1Cn2cnc(C(=O)N[C@@H](C)c3ccccc3)c2C(=O)N1 | -1 | . | . | . | .
CSc1ccc(CN(C)C(=O)c2cc(=O)[nH]c3ccccc23)cc1 | -1 | 0 | 4 | . | .
CCCCCN(C(=O)CCC(=O)OCC(=O)c1ccc(F)c(F)c1)c1c(N)n(CCCC)c(=O)[nH]c1=O | -2 | 0 | -2 | 23 | -23
N#C/C(=C\c1cn[nH]c1-c1ccc(Cl)cc1)C(=O)NC1CC1 | 3 | 4 | 85* | 24 | -24
O=C(Nc1cc(Cl)ccc1N1CCOCC1)c1ccncc1 | 0 | 4 | 1 | 13 | -13
CC(C(=O)N1CCCCCC1)c1ccc([N+](=O)[O-])cc1 (configuration not stated) | 2 | 2 | 0 | -3 | 3
O=[N+]([O-])c1ccccc1CSc1ccccn1 | 1 | 3 | -4 | 4 | -4
COc1ccccc1NC(=O)c1cc2ccccc2o1 | 5 | -15 | 74* | -3 | 3
NC(=S)N/N=C/c1ccc(-c2cccc([N+](=O)[O-])c2)o1 | -2 | -37 | -1 | 78* | -78
O=C1NC(c2ccc3c(c2)OCO3)Nc2ccccc21 (configuration not stated) | 1 | 2 | 145* | -12 | 12
CC1(C)Cc2c(c(N3CCCC3)nc3sc(C(=O)Nc4ccccc4)c(N)c23)CO1 | 2 | 5 | -9 | 76* | -76
CC1CCc2c(nc3ncnn3c2NCCc2ccccc2F)C1 (configuration not stated) | -1 | 22 | -9 | 73* | -73
CCOC(=O)c1ccc(NC(=O)c2cccc(S(=O)(=O)N3CCOCC3)c2)cc1 | -4 | -6 | 0 | 83* | -83
COc1ccc(NC(=O)CN2CCN(CC(=O)Nc3cc(OC)cc(OC)c3)CC2)cc1 | 2 | . | . | 40 | -40
O=C(CSc1ccc2ccccc2n1)c1ccccc1 | 5 | -43 | 68* | 21 | -21
SMILES | GAA850 FXN act | GASC-1 inh | AHR act | SR-BI HDL uptake | SR-BI DiI-HDL act
COc1ccccc1N1CCN(CC(=O)Nc2ccccc2C(=O)NCCc2ccccc2)CC1 | 1 | . | 63* | -2 | 2
CCCOc1ccc(F)cc1-c1cc(C(=O)NCc2cccc(Cl)c2)[nH]n1 | 2 | . | . | . | .
O=c1cc(-c2ccccc2)nc2n1Cc1ccccc1-2 | 6 | 0 | 111* | 6 | -6
COc1ccc(-c2csc(NC(=O)CCn3cnc4ccccc4c3=O)n2)cc1OC | -6 | 0 | -8 | 75* | -75
CCc1ccc(N2CC(C(=O)N3CCN(c4ccc([N+](=O)[O-])cc4)CC3)CC2=O)cc1 (configuration not stated) | 1 | . | . | . | .
O=C(Nc1ccc2c(c1)OCO2)c1ccc(NC2CC2)c([N+](=O)[O-])c1 | 1 | -1 | 52* | 46 | -46
CCN(CC)CCCNc1nc(-c2ccccc2)nc2ccccc12 | 0 | 8 | 4 | -32 | 32
O=c1cc(Cn2ccnc2)c2cc(O)ccc2o1 | 0 | 1 | . | 78* | -78
CCOc1ccccc1C(=O)N[C@H](C(=O)OCC(=O)Nc1nnc(-c2ccccc2)o1)C(C)C | -1 | . | . | 28 | -28
CCOc1ccccc1C(=O)Nc1cc(Cl)ccc1O | 1 | -4 | 37 | 86* | -86
Oc1[nH]c2ccc(Br)cc2c1N=Nc1ccc(C(F)(F)F)cn1 | 0 | 1 | 64* | 57 | -57
C=CCn1cccc(C(=O)Nc2ccc(C)cc2)c1=O | 2 | -3 | 55* | 0 | 0
O=C1CC(=O)N(Cc2ccco2)C(=O)N1 | 3 | 52* | 2 | -11 | 11
O=C(CSc1nnc(CNC(=O)c2c(F)cccc2F)o1)NCc1ccccc1Cl | 1 | 6 | 9 | 3 | -3
COc1ccc(-c2csc(Nc3ncccc3C)n2)cc1OC | 4 | -7 | -7 | 72* | -72
Cc1ccc(C(=O)Nc2ccc(N3CCOCC3)cc2)cc1S(=O)(=O)N1CCCCC1 | -2 | 3 | 2 | 22 | -22
Cc1ccc(NC(=O)c2ccc(Cl)c(S(=O)(=O)NCc3ccco3)c2)c(O)c1 | 1 | -5 | 56* | 90* | -90
COc1cccc(C=NNC(=O)c2ccncc2)c1O | -4 | . | . | 31 | -31
N#C/C(=C1\CCCN1)c1nc2ccccc2c(=O)[nH]1 | -1 | 7 | 15 | 9 | -9
O=C(O)CN1C(=O)/C(=C2\C(=O)N(Cc3ccccc3Cl)c3ccccc32)SC1=S | 3 | -7 | 60* | -28 | 28
CC(=O)N1CCN(c2ccc(NC(=O)c3ccc(Cl)c(Cl)c3)cc2)CC1 | 1 | -8 | -9 | 41 | -41
CC(Nc1nc(-c2ccc3c(c2)NC(=O)CO3)cs1)c1ccccc1 (configuration not stated) | 3 | -22 | 9 | 41 | -41
CC(C)C(=O)Nc1ccc(C(=O)CSc2nnc(C3CC3)n2C2CC2)cc1 | 0 | 7 | 1 | 14 | -14
C(#Cc1ccc2c(c1)COc1c3ccccc3nn1-2)c1ccccc1 | 4 | 4 | 23 | 39 | -39
Cc1c(Cl)cccc1N1C(=O)CC(N(O)c2ccccc2)C1=O (configuration not stated) | -2 | -2 | 2 | -218 | 218*
COc1cc(OC)c2c(=O)cc(-c3cccnc3)oc2c1 | 2 | -5 | 62* | 5 | -5
CC(C)(C)NC(=O)C[C@H]1C[C@H](C(=O)N2CCOCC2)[C@@]2(C)c3[nH]c4ccc(Cl)cc4c3CCN2C1=O | -3 | . | . | 6 | -6
CCc1cc[n+](C2=C([O-])c3ccccc3C(=O)/C2=N\S(=O)(=O)c2cccs2)cc1 | -1 | -4 | 68* | -29 | 29
C/C(=N/NC(=O)CNC(=O)c1ccccn1)c1ccc([N+](=O)[O-])cc1 | 0 | 0 | 13 | 80* | -80
COc1ccc(NC(=S)NC(=O)/C=C/c2ccco2)c(OC)c1 | 0 | 2 | 68* | 9 | -9
